According to ChEMBL document CHEMBL1157606, “Acylated phenylethanoid oligoglycosides with hepatoprotective activity from the desert plant Cistanche tubulosa” (Bioorg Med Chem, 2010):

Key:
[1] = system: L929; assay: Cytoprotective activity in mouse L929 cells assessed as inhibition of TNF-alpha-induced cytotoxicity after 44 hrs by MTT assay; format: functional, cell-based; settings: L929, 44 h
Outline: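 L929 cells kept in MEM with 10% FBS and non-essential amino acids at 37 °C, 5% CO2; seeded 3 × 10^4 cells/well, exposed 44 h to TNF-α (20 ng/mL) with or without sample (DMSO, final 0.5%). Viability by MTT: formazan dissolved in acidic isopropanol, OD 570 nm (ref 655 nm). Inhibition % = (sample − control)/(normal − control) × 100.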

[2] = system: Mus musculus; assay: Hepatoprotective activity against D-galactosamine/lipopolysaccharide-induced liver injury in ddY mouse assessed as inhibition of increase in sALT level at 25 mg/kg, po administered 1 hr before D-GalN/LPS challenge measured after 10 hrs; format: functional
Outline: (§1)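 Male ddY mice (25–30 g), fasted 20 h. Sample suspended in 5% gum arabic, given orally at 10 mL/kg 1 h before i.p. D-GalN (350 mg/kg) plus LPS (10 μg/kg) in saline. Vehicle controls dosed alike. Blood from infraorbital venous plexus at 10 h; sAST and sALT by Reitman–Frankel method. Hydrocortisone as reference.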

[3] = system: Mus musculus; assay: Hepatoprotective activity against D-galactosamine/lipopolysaccharide-induced liver injury in ddY mouse assessed as inhibition of increase in sAST level at 100 mg/kg, po administered 1 hr before D-GalN/LPS challenge measured after 10 hrs; format: functional; outline: as §1
[4] = system: Mus musculus; assay: Hepatoprotective activity against D-galactosamine/lipopolysaccharide-induced liver injury in ddY mouse assessed as inhibition of increase in sALT level at 100 mg/kg, po administered 1 hr before D-GalN/LPS challenge measured after 10 hrs; format: functional; outline: as §1
[5] = system: Hepatocyte; assay: Hepatoprotective activity in ddY mouse primary cultured hepatocytes assessed as inhibition of D-galactosamine-induced cytotoxicity after 44 hrs by MTT assay; format: functional, cell-based
Outline: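 Hepatocytes isolated from male ddY mice (30–35 g) by collagenase perfusion; 4 × 10^4 cells/well in William's E with 10% FBS, pre-cultured 4 h at 37 °C, 5% CO2, then 44 h with D-GalN (2 mM) ± sample. MTT (4 h); formazan in isopropanol/0.04 M HCl, OD 570 nm (ref 655 nm). Inhibition % = (sample − control)/(normal − control) × 100.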

[6] = system: Peritoneal macrophage cell; assay: Inhibition of LPS-induced nitric oxide production in ddY mouse peritoneal macrophages; format: functional, cell-based
[7] = system: Peritoneal macrophage cell; assay: Inhibition of LPS-induced TNFalpha production in ddY mouse peritoneal macrophages; format: functional, cell-based
Outline: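 Thioglycollate-elicited peritoneal macrophages from male ddY mice, 5 × 10^5 cells/well in RPMI 1640 with 5% FBS, 1 h pre-culture, nonadherent cells washed off. Compound (DMSO, final 0.5%) added 10 min before LPS (medium containing 10 μg/mL), 4 h incubation; TNF-α in medium by ELISA.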

[8] = system: Mus musculus; assay: Hepatoprotective activity against D-galactosamine/lipopolysaccharide-induced liver injury in ddY mouse assessed as inhibition of increase in sAST level at 25 mg/kg, po administered 1 hr before D-GalN/LPS challenge measured after 10 hrs; format: functional; outline: as §1
[9] = system: Mus musculus; assay: Hepatoprotective activity against D-galactosamine/lipopolysaccharide-induced liver injury in ddY mouse assessed as inhibition of increase in sALT level at 10 mg/kg, po administered 1 hr before D-GalN/LPS challenge measured after 10 hrs; format: functional; outline: as §1
[10] = system: Mus musculus; assay: Hepatoprotective activity against D-galactosamine/lipopolysaccharide-induced liver injury in ddY mouse assessed as inhibition of increase in sAST level at 10 mg/kg, po administered 1 hr before D-GalN/LPS challenge measured after 10 hrs; format: functional; outline: as §1

Structure (SMILES) | IC50 [1] [µM] | inhibition in vivo at 25 mg/kg [2] [%] | inhibition in vivo at 100 mg/kg [3] [%] | inhibition in vivo at 100 mg/kg [4] [%] | IC50 [5] [µM] | IC50 [6] [µM] | IC50 [7] [µM] | inhibition in vivo at 25 mg/kg [8] [%] | inhibition in vivo at 10 mg/kg [9] [%] | inhibition in vivo at 10 mg/kg [10] [%]
C[C@@H]1O[C@@H](O[C@@H]2[C@@H](O)[C@H](OCCc3ccc(O)c(O)c3)O[C@H](CO)[C@H]2OC(=O)/C=C/c2ccc(O)c(O)c2)[C@H](O)[C@H](O)[C@H]1O [ACETOSIDE] | 17.8 | 44.4 | 68.5 | 59.5 | 4.6 | > 100 | > 100 | 51.3 |  | 
C[C@H]1O[C@H](O[C@@H]2[C@@H](O)[C@H](OCCc3ccc(O)c(O)c3)O[C@H](CO[C@H]3O[C@@H](CO)[C@H](O)[C@@H](O)[C@@H]3O)[C@H]2OC(=O)/C=C/c2ccc(O)c(O)c2)[C@@H](O)[C@@H](O)[C@@H]1O [ECHINACOSIDE] | 31.1 | 43.8 | 66.7 | 52 | 10.2 | > 100 | > 100 | 61.2 |  | 
C[C@]12CCC(=O)C=C1CC[C@@H]1[C@@H]2[C@@H](O)C[C@@]2(C)[C@H]1CC[C@]2(O)C(=O)CO [HYDROCORTISONE] |  |  |  |  |  |  |  |  | 97.7 | 94.2
C[C@@H]1O[C@@H](O[C@@H]2[C@@H](O)[C@H](OCCc3ccc(O)c(O)c3)O[C@H](COC(=O)/C=C/c3ccc(O)c(O)c3)[C@H]2O)[C@H](O)[C@H](O)[C@H]1O [ISOACTEOSIDE] | 22.7 | 40.2 | 70.9 | 58.7 | 5.3 | > 100 | > 100 | 46.1 |  | 
COc1cc(C2Oc3cc([C@H]4Oc5cc(O)cc(O)c5C(=O)[C@@H]4O)ccc3OC2CO)ccc1O (stereo partly drawn) [SILIBININ] | 60.4 |  |  |  | 38.8 |  |  |  |  | 
